Assay results from ChEMBL document CHEMBL1681713, “Lead detoxification activities and ADMET hepatotoxicities of a class of novel 5-(1-carbonyl-L-amino-acid)-2,2-dimethyl-[1,3]dithiolane-4-carboxylic acids” (Bioorg Med Chem Lett, 2011).

Assays:
Kidney [1] = assay: Toxicity in mouse assessed as effect on zinc level in kidney per gram of organ at 0.4 mmol/kg, ip qd for 5 days; assay type: organism-based; settings: in vivo, 120 h
[2] = Detoxification activity against lead-induced toxicity in mouse assessed as reduction lead level in urine at 0.4 mmol/kg, ip qd for 5 days measured 24 hrs last post dose by synchrotron X-ray fluorescence analysis; assay type: functional
Summary of the method: (§1)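 Lead-loaded mice were given normal saline vehicle, DL-penicillamine or NaDMS (positive controls), or test agent, each at 0.4 mmol/kg; n = 12 per group. Lead was measured in feces and urine and reported as mean ± SD µg Pb/g excrement against the NS group.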

Brain [3] = assay: Toxicity in mouse assessed as effect on calcium level in brain per gram of organ at 0.4 mmol/kg, ip qd for 5 days; assay type: organism-based; settings: in vivo, 120 h
Kidney [4] = assay: Toxicity in mouse assessed as effect on manganese level in kidney per gram of organ at 0.4 mmol/kg, ip qd for 5 days; assay type: organism-based; settings: in vivo, 120 h
Brain [5] = assay: Toxicity in mouse assessed as effect on copper level in brain per gram of organ at 0.4 mmol/kg, ip qd for 5 days; assay type: organism-based; settings: in vivo, 120 h
Liver [6] = assay: Detoxification activity against lead-induced toxicity in mouse assessed as reduction lead level in liver per gram of organ at 0.4 mmol/kg, ip qd for 5 days measured 24 hrs last post dose by synchrotron X-ray fluorescence analysis; assay type: functional
Summary of the method: (§2)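 Lead-loaded mice were given normal saline vehicle (negative control) or test agent at 0.2, 0.4 or 0.6 mmol/kg. Lead was measured in liver, kidney, left femur and brain and reported as mean ± SD µg Pb/g organ against the NS group.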

Brain [7] = assay: Toxicity in mouse assessed as effect on zinc level in brain per gram of organ at 0.4 mmol/kg, ip qd for 5 days; assay type: organism-based; settings: in vivo, 120 h
Liver [8] = assay: Toxicity in mouse assessed as effect on iron level in liver per gram of organ at 0.4 mmol/kg, ip qd for 5 days; assay type: organism-based; settings: in vivo, 120 h
Liver [9] = assay: Toxicity in mouse assessed as effect on zinc level in liver per gram of organ at 0.4 mmol/kg, ip qd for 5 days; assay type: organism-based; settings: in vivo, 120 h
Kidney [10] = assay: Toxicity in mouse assessed as effect on calcium level in kidney per gram of organ at 0.4 mmol/kg, ip qd for 5 days; assay type: organism-based; settings: in vivo, 120 h
[11] = Detoxification activity against lead-induced toxicity in mouse assessed as reduction lead level in feces at 0.4 mmol/kg, ip qd for 5 days measured 24 hrs last post dose by synchrotron X-ray fluorescence analysis; assay type: functional; summary of the method: as §1
Femur = assay: Detoxification activity against lead-induced toxicity in mouse assessed as reduction lead level in femurs per gram of organ at 0.4 mmol/kg, ip qd for 5 days measured 24 hrs last post dose by synchrotron X-ray fluorescence analysis; assay type: functional; summary of the method: as §2
Brain [12] = assay: Toxicity in mouse assessed as effect on manganese level in brain per gram of organ at 0.4 mmol/kg, ip qd for 5 days; assay type: organism-based; settings: in vivo, 120 h
Brain [13] = assay: Toxicity in mouse assessed as effect on iron level in brain per gram of organ at 0.4 mmol/kg, ip qd for 5 days; assay type: organism-based; settings: in vivo, 120 h
Liver [14] = assay: Toxicity in mouse assessed as effect on manganese level in liver per gram of organ at 0.4 mmol/kg, ip qd for 5 days; assay type: organism-based; settings: in vivo, 120 h
Kidney [15] = assay: Toxicity in mouse assessed as effect on copper level in kidney per gram of organ at 0.4 mmol/kg, ip qd for 5 days; assay type: organism-based; settings: in vivo, 120 h
Brain [16] = assay: Detoxification activity against lead-induced toxicity in mouse assessed as reduction lead level in brain per gram of organ at 0.4 mmol/kg, ip qd for 5 days measured 24 hrs last post dose by synchrotron X-ray fluorescence analysis; assay type: functional; summary of the method: as §2
Liver [17] = assay: Toxicity in mouse assessed as effect on copper level in liver per gram of organ at 0.4 mmol/kg, ip qd for 5 days; assay type: organism-based; settings: in vivo, 120 h
Mus musculus = assay: Toxicity in mouse assessed as change in bodyweight at 0.4 mmol/kg, ip qd for 5 days; assay type: organism-based; settings: in vivo, 120 h
Summary of the method: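 Lead-loaded mice were given normal saline vehicle or test agent at 0.4 mmol/kg. Body weights were recorded and compared with the NS group to assess growth.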

Kidney [18] = assay: Toxicity in mouse assessed as effect on iron level in kidney per gram of organ at 0.4 mmol/kg, ip qd for 5 days; assay type: organism-based; settings: in vivo, 120 h
Liver [19] = assay: Toxicity in mouse assessed as effect on calcium level in liver per gram of organ at 0.4 mmol/kg, ip qd for 5 days; assay type: organism-based; settings: in vivo, 120 h
Kidney [20] = assay: Detoxification activity against lead-induced toxicity in mouse assessed as reduction lead level in kidney per gram of organ at 0.4 mmol/kg, ip qd for 5 days measured 24 hrs last post dose by synchrotron X-ray fluorescence analysis; assay type: functional; summary of the method: as §2
[21] = Apparent permeability from basolateral to apical side of human Caco2 cells at 4 mM up to 120 mins by HPLC analysis; assay type: ADME, cell-based; settings: Caco-2
Summary of the method: (§3)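 Permeability measured across Caco-2 cell monolayers.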

Caco-2 = assay: Efflux ratio of permeability […] in human Caco2 cells at 4 mM up to 120 mins by HPLC analysis; assay type: ADME, cell-based; settings: caco-2, 2 h, 4000 µM; summary of the method: as §3
[22] = Apparent permeability from apical to basolateral side of human Caco2 cells at 4 mM up to 120 mins by HPLC analysis; assay type: ADME, cell-based; settings: Caco-2; summary of the method: as §3

| Compound | Activity (Kidney [1]) [µg/g] | Activity [2] [µg/g] | Activity (Brain [3]) [µg/g] | Activity (Kidney [4]) [µg/g] | Activity (Brain [5]) [µg/g] | Activity (Liver [6]) [µg/g] | Activity (Brain [7]) [µg/g] | Activity (Liver [8]) [µg/g] | Activity (Liver [9]) [µg/g] | Activity (Kidney [10]) [µg/g] | Activity [11] [µg/g] | Activity (Femur) [µg/g] | Activity (Brain [12]) [µg/g] | Activity (Brain [13]) [µg/g] | Activity (Liver [14]) [µg/g] | Activity (Kidney [15]) [µg/g] | Activity (Brain [16]) [µg/g] | Activity (Liver [17]) [µg/g] | Activity (Mus musculus) [g] | Activity (Kidney [20]) [µg/g] | other results |
| --- | --- | --- | --- | --- | --- | --- | --- | --- | --- | --- | --- | --- | --- | --- | --- | --- | --- | --- | --- | --- | --- |
| CC1(C)SC(C(=O)O)C(C(=O)N[C@@H](CO)C(=O)O)S1 (some centres undefined) | 28.1 | 2.83 | 68.08 | 1.42 | 2.39 | 3.21 | 34.09 | 153.39 | 37 | 75.89 | 4.41 | 14.7 | 0.78 | 56.47 | 1.37 | 3.73 | 1.05 | 3.73 | 31.5 | 6.43 | Activity (Kidney [18]): 93.69 µg/g; Activity (Liver [19]): 59.65 µg/g |
| CC1(C)SC(C(=O)O)C(C(=O)NCC(=O)O)S1 (centres undefined) | 27.68 | 2.07 | 71.4 | 1.31 | 2.5 | 3.29 | 34.31 | 154.3 | 36.35 | 76.17 | 4.53 | 20.82 | 0.74 | 57.03 | 1.29 | 3.62 | 1.39 | 3.58 | 30.4 | 6.68 | Activity (Kidney [18]): 94.4 µg/g; Activity (Liver [19]): 60.01 µg/g |
| CC1(C)SC(C(=O)O)C(C(=O)N[C@@H](CCC(N)=O)C(=O)O)S1 (some centres undefined) | 28.09 | 2.89 | 71.82 | 1.33 | 2.64 | 3.07 | 34.68 | 153.02 | 37.85 | 76.93 | 4.5 | 14.59 | 0.69 | 57.66 | 1.37 | 3.59 | 1.02 | 3.76 | 29.6 | 6.86 | Activity (Kidney [18]): 94.48 µg/g; Activity (Liver [19]): 59.07 µg/g |
| CC(C)(S)C(N)C(=O)O (racemic) [DL-PENICILLAMINE] |  | 1.94 |  |  |  | 3.52 |  |  |  |  | 3.26 | 14.99 |  |  |  |  | 1.61 |  |  | 7.24 | Papp B→A at 2 h, 4000 µM [21]: 11.5 ×10⁻⁶ cm/s; Ratio (Caco-2): 1.14; Papp A→B at 2 h, 4000 µM [22]: 13.1 ×10⁻⁶ cm/s |
| CC1(C)SC(C(=O)O)C(C(=O)N[C@@H](CCC(=O)O)C(=O)O)S1 (some centres undefined) | 28.16 | 2.65 | 69.99 | 1.35 | 2.5 | 5.64 | 34.99 | 154.4 | 38.01 | 77.45 | 4.49 | 13.69 | 0.77 | 57.57 | 1.4 | 3.73 | 1.22 | 3.72 | 30.5 | 7.21 | Activity (Kidney [18]): 93.97 µg/g; Activity (Liver [19]): 60.4 µg/g |
| O=C([O-])C(S)C(S)C(=O)[O-].[Na+].[Na+] (centres undefined) |  | 1.79 |  |  |  | 4.75 |  |  |  |  | 4.59 | 14.31 |  |  |  |  | 1.72 |  |  | 6.23 | Papp B→A at 2 h, 4000 µM [21]: 10 ×10⁻⁶ cm/s; Ratio (Caco-2): 1.1; Papp A→B at 2 h, 4000 µM [22]: 11 ×10⁻⁶ cm/s |
| CC1(C)SC(C(=O)O)C(C(=O)N[C@@H](Cc2ccccc2)C(=O)O)S1 (some centres undefined) | 27.57 | 1.72 | 69.84 | 1.43 | 2.59 | 4.6 | 34.51 | 154.97 | 36.69 | 76.76 | 4.85 | 16.75 | 0.75 | 56.31 | 1.31 | 3.59 | 1.11 | 3.63 | 29.9 | 6.61 | Activity (Kidney [18]): 94.82 µg/g; Activity (Liver [19]): 60.61 µg/g |
| CC1(C)SC(C(=O)O)C(C(=O)N[C@@H](Cc2c[nH]c3ccccc23)C(=O)O)S1 (some centres undefined) | 27.99 | 2.84 | 69.35 | 1.4 | 2.39 | 5.59 | 33.04 | 153.84 | 36.96 | 76.92 | 4.14 | 17.66 | 0.78 | 56.94 | 1.4 | 3.69 | 1.21 | 3.76 | 30.8 | 7.5 | Activity (Kidney [18]): 93.07 µg/g; Activity (Liver [19]): 59.69 µg/g |
| CC(C)[C@H](NC(=O)C1SC(C)(C)SC1C(=O)O)C(=O)O (some centres undefined) | 27.64 | 2.65 | 72 | 1.4 | 2.55 | 3.19 | 34.51 | 155.25 | 36.49 | 76.97 | 4.76 | 14.93 | 0.76 | 57.35 | 1.4 | 3.62 | 1.49 | 3.51 | 29.9 | 6.16 | Activity (Kidney [18]): 95.56 µg/g; Activity (Liver [19]): 60.24 µg/g |
| CC(C)C[C@H](NC(=O)C1SC(C)(C)SC1C(=O)O)C(=O)O (some centres undefined) | 26.99 | 3.44 | 69.29 | 1.41 | 2.6 | 3.64 | 32.49 | 153.8 | 37.88 | 76.48 | 3.99 | 16.33 | 0.7 | 57.49 | 1.41 | 3.65 | 1.44 | 3.59 | 29.7 | 7.32 | Activity (Kidney [18]): 93.02 µg/g; Activity (Liver [19]): 59.8 µg/g |
